According to ChEMBL document CHEMBL2169742, “Design, synthesis, and biological evaluation of novel transrepression-selective liver X receptor (LXR) ligands with 5,11-dihydro-5-methyl-11-methylene-6H-dibenz[b,e]azepin-6-one skeleton” (J Med Chem, 2012):
The source made the active and inactive calls. The rule behind the calls is not given here.

Key:
[1] = molecular target: T1, Oxysterols receptor LXR-beta (Homo sapiens) (UniProt P55055); assay: Transactivational antagonist activity at human LXRbeta transfected in HEK293 cells expressing CMX-Gal4N assessed as inhibition of T1317-induced luciferase activity at 30 uM after 16 hrs by reporter gene assay; type: functional, cell-based
T1 sequence (whole entry): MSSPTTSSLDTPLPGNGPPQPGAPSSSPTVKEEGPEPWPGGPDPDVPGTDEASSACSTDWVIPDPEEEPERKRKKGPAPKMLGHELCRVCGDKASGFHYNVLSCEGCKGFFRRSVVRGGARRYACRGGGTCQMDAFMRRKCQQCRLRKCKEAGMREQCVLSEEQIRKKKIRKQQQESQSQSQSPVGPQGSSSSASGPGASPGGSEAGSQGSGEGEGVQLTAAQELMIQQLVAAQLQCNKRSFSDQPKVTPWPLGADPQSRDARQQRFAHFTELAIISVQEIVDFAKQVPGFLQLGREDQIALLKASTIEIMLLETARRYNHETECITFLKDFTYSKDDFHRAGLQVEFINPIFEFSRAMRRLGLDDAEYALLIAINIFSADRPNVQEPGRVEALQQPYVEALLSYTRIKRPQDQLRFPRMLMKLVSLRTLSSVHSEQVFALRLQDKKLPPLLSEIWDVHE
Outline: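 Gal4-hLXRα or Gal4-hLXRβ chimera (15 ng) cotransfected with tk-MH100×4-luc reporter (50 ng) and CMX-β-gal (10 ng) into HEK293 cells by calcium phosphate. From 8 h post-transfection, cells got compound (0.1–30 μM) or DMSO for 16 h. Luciferase was normalized to β-gal, in triplicate.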

[2] = molecular target: T2, Oxysterols receptor LXR-alpha (Homo sapiens, UniProt Q13133); assay: Transactivational antagonist activity at human LXRalpha transfected in HEK293 cells expressing CMX-Gal4N assessed as inhibition of T1317-induced luciferase activity after 16 hrs by reporter gene assay; type: functional, cell-based
T2 sequence (Q13133 whole entry): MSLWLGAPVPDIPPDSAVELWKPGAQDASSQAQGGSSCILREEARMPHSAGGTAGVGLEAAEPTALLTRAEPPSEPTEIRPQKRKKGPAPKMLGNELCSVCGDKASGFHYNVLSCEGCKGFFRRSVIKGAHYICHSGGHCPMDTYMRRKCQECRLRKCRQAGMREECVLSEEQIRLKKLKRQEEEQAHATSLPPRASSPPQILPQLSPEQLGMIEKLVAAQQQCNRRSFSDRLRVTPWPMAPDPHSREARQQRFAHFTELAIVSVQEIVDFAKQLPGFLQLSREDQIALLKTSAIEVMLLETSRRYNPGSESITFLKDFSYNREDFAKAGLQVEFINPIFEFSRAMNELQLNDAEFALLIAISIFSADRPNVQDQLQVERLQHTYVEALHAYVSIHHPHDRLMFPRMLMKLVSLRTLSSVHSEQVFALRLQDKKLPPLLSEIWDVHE

[3] = molecular target: T3, Oxysterols receptor LXR-beta (Homo sapiens, UniProt P55055); assay: Transactivational agonist activity at human LXRbeta transfected in HEK293 cells expressing CMX-Gal4N assessed as luciferase activity at 30 uM after 16 hrs by reporter gene assay; type: cell-based; details: hek293, 16 h
T3 sequence (P55055 whole entry): T1 sequence (whole entry)

[4] = molecular target: T2, Oxysterols receptor LXR-alpha; assay: Transactivational agonist activity at human LXRalpha transfected in HEK293 cells expressing CMX-Gal4N assessed as luciferase activity at 30 uM after 16 hrs by reporter gene assay; type: cell-based; details: hek293, 16 h
[5] = molecular target: Liver X receptor (Homo sapiens) (UniProt Q13133+P55055); assay: Transrepressional activity at LXR in human TPA-activated THP1 cells assessed as inhibition of LPS-induced IL6 production at 30 uM incubated for 6 hrs prior to LPS-challenge measured after 18 hrs by ELISA; type: cell-based; details: THP-1
Outline: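 THP-1 cells were differentiated with 10 nM TPA for 48 h, then replated at 3 × 10⁴/well. They were pretreated with sample for 6 h before LPS (100 ng/mL). Supernatant IL-6 was measured by ELISA after 18 h.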

[6] = molecular target: T3, Oxysterols receptor LXR-beta; assay: Transactivational antagonist activity at human LXRbeta transfected in HEK293 cells expressing CMX-Gal4N assessed as inhibition of T1317-induced luciferase activity after 16 hrs by reporter gene assay; type: functional, cell-based
[7] = molecular target: T3, Oxysterols receptor LXR-beta; assay: Transactivational agonist activity at human LXRbeta transfected in HEK293 cells expressing CMX-Gal4N assessed as luciferase activity after 16 hrs by reporter gene assay relative to N-(4-(1,1,1,3,3,3-hexafluoro-2-hydroxypropan-2-yl)phenyl)-N-methylbenzamide; type: cell-based; details: read-out: Efficacy
[8] = molecular target: T3, Oxysterols receptor LXR-beta; assay: Transactivational agonist activity at human LXRbeta transfected in HEK293 cells expressing CMX-Gal4N assessed as luciferase activity after 16 hrs by reporter gene assay; type: cell-based
Outline: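 Gal4-hLXRα or Gal4-hLXRβ chimera (15 ng) cotransfected with tk-MH100×4-luc reporter (50 ng) and CMX-β-gal (10 ng) into HEK293 cells by calcium phosphate. Luciferase was normalized to β-gal, in triplicate.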

[9] = molecular target: T2, Oxysterols receptor LXR-alpha; assay: Transactivational agonist activity at human LXRalpha transfected in HEK293 cells expressing CMX-Gal4N assessed as luciferase activity after 16 hrs by reporter gene assay relative to N-(4-(1,1,1,3,3,3-hexafluoro-2-hydroxypropan-2-yl)phenyl)-N-methylbenzamide; type: cell-based; details: read-out: Efficacy
[10] = molecular target: T2, Oxysterols receptor LXR-alpha; assay: Transactivational agonist activity at human LXRalpha transfected in HEK293 cells expressing CMX-Gal4N assessed as luciferase activity after 16 hrs by reporter gene assay; type: cell-based
[11] = Binding affinity to GST at 1 uM after 1 hr by fluorescence polarization assay
Outline: (§1)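 Fluorescence polarization binding: full-length GST-hLXRα or GST was expressed in E. coli Rosetta(DE3) (0.4 mM IPTG, 15 °C, 24 h) and purified on glutathione resin. Protein dilutions, or 1 μM protein with competitor, were incubated with fluorescent probe 23 (1 μM) for 1 h at 0 °C. Buffer was 50 mM Tris-HCl, 10 mM reduced glutathione, pH 8.0; excitation 400 nm, emission 500 nm.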

[12] = molecular target: T4, Oxysterols receptor LXR-alpha (Homo sapiens) (UniProt Q13133); assay: Binding affinity to human GST-tagged LXRalpha expressed in Escherichia coli BL21(DE3) at 1 uM after 1 hr by fluorescence polarization assay; outline: as §1
T4 sequence (whole entry): T2 sequence (Q13133 whole entry)

[13] = tested on: Peritoneal macrophage cell; assay: Inhibition of LPS-induced IL-6 production in LXRalpha,LXRbeta-deficient C57BL/6J mouse peritoneal macrophages at 10 uM incubated for 6 hrs prior to LPS-challenge measured after 18 hrs by ELISA; type: functional, cell-based
Outline: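 Thioglycollate-elicited peritoneal macrophages came from 8–10-week LXRα/β-null mice on C57BL/6J background, harvested 4 days post-injection. They were adhered, rested 24 h and plated at 2 × 10⁵/well, then pretreated with compound 6 h before LPS 10 ng/mL. Supernatant mIL-6 was measured by ELISA after 18 h; means ± SE of ≥3 independent measurements, ANOVA.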

[14] = molecular target: T4, Oxysterols receptor LXR-alpha (Homo sapiens); assay: Transactivational antagonist activity at human LXRalpha transfected in HEK293 cells coexpressing CMX-Gal4N-SMRT assessed as SMRT recruitment after 16 hrs by reporter gene assay; type: functional, cell-based
Outline: (§2)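 Mammalian two-hybrid in HEK293 cells by calcium phosphate cotransfection: CMX-VP16N-hLXRα, Gal4N-fused SRC1, DRIP205, NCoR or SMRT (15 ng), tk-MH100×4-luc (50 ng) and CMX-β-gal (10 ng). Compound or DMSO added 8 h after transfection for 16 h. Luciferase was normalized to β-galactosidase, in triplicate.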

[15] = molecular target: T4, Oxysterols receptor LXR-alpha (Homo sapiens); assay: Transactivational antagonist activity at human LXRalpha transfected in HEK293 cells coexpressing CMX-Gal4N-NCoR assessed as NCoR recruitment after 16 hrs by reporter gene assay; type: functional, cell-based; outline: as §2
[16] = molecular target: T2, Oxysterols receptor LXR-alpha; assay: Transactivational agonist activity at human LXRalpha transfected in HEK293 cells coexpressing CMX-Gal4N-DRIP205 assessed as DRIP205 recruitment at 10 uM after 16 hrs by mammalian two-hybrid assay; type: cell-based; details: hek293, 16 h; outline: as §2
[17] = molecular target: T2, Oxysterols receptor LXR-alpha; assay: Transactivational agonist activity at human LXRalpha transfected in HEK293 cells coexpressing CMX-Gal4N-SRC1 assessed as SRC1 recruitment at 10 uM after 16 hrs by mammalian two-hybrid assay; type: cell-based; details: hek293, 16 h; outline: as §2
[18] = Metabolic stability in human liver microsomes assessed as compound remaining at 0.1 uM by LC-MS/MS analysis; type: ADME, Microsome; details: read-out: Stability
Outline: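 Human liver microsomes were incubated with compound at 0.1 μM. Percent parent remaining was quantified by LC/MS/MS; imipramine, propranolol, terfenadine and verapamil served as controls.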

[19] = Apparent permeability from apical to basal side of human Caco2 cells at 10 uM; type: ADME, cell-based; details: Caco-2
Outline: (§3)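 Colchicine and ranitidine were low-permeability controls, propranolol the high-permeability control, labetalol the P-gp substrate control.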

[20] = Permeability from apical to basal side of human Caco2 cells at 10 uM; type: ADME, cell-based; details: Caco-2, read-out: permeability; outline: as §3

Row | IC50 [2] [µM] | Activity [3] | Activity [4] | IC50 [6] [µM] | SMILES | other results
1 | 4.1 | Not Active | Not Active | – | Cn1c(=O)c2ccccc2c2cc(C(O)(C(F)(F)F)C(F)(F)F)ccc21 | inhibition [1]: inactive; inhibition [5]: inactive
2 | 6.1 | Not Active | Not Active | 13 | [CH2-]c1c2ccccc2c(=O)[n+](C)c2ccc([N+](=O)[O-])cc12 | –
3 | 1.3 | Not Active | Not Active | 9.5 | C=C1c2ccc(-c3ccc(C(=O)O)cc3)cc2C(=O)N(C)c2ccc(CC)cc21 | inhibition [5]: inactive
4 | > 10 | Not Active | Not Active | > 10 | C=C1c2ccccc2C(=O)N(C)c2ccc(CCCCCC)cc21 | –
5 | 14 | Not Active | Not Active | 26 | C=C1c2ccccc2C(=O)N(C)c2ccc(C(=O)O)cc21 | –
6 | > 10 | – | – | > 10 | C=C1c2ccccc2C(=O)N(C)c2ccccc21 | inhibition [5]: inactive
7 | > 30 | Not Active | Not Active | > 30 | C=C1c2ccccc2C(=O)N(C)c2ccc(CCCCCCCCCCCC)cc21 | inhibition [5]: inactive
8 | – | – | – | – | CN1C(=O)c2ccccc2CCc2cc(C(O)(C(F)(F)F)C(F)(F)F)ccc21 | Emax [7]: 108%; EC50 [8]: 0.26 µM; Emax [9]: 117%; EC50 [10]: 0.91 µM
9 | > 10 | Not Active | Not Active | > 10 | C=C1c2ccccc2C(=O)N(C)c2ccc(CO)cc21 | –
10 | 4.9 | Not Active | Not Active | 7.5 | C=C1c2ccccc2C(=O)N(C)c2ccc(C(C)=O)cc21 | –
11 | > 30 | Not Active | Not Active | > 30 | C=C1c2ccc(-c3cccc(C(=O)O)c3)cc2C(=O)N(C)c2ccc(CC)cc21 | inhibition [5]: inactive
12 | 19 | Not Active | Not Active | 27 | C=C1c2ccccc2C(=O)N(C)c2ccc(N)cc21 | –
13 | – | – | – | – | COc1ccc(CCc2ccc(N3C(=O)c4ccc(N(C)C)cc4C3=O)cc2)cc1 | Activity [11]: inactive; Activity [12]: Active
14 | 5.4 | Not Active | Not Active | > 10 | C=C1c2ccccc2C(=O)N(C)c2ccc(C(C)(C)C)cc21 | inhibition [13]: inactive; Activity [14]: Dose-dependent effect; Activity [15]: Dose-dependent effect; Activity [16]: Toxic; Activity [17]: Toxic
15 | > 10 | Not Active | Not Active | > 10 | C=C1c2ccccc2C(=O)N(C)c2ccc(C)cc21 | –
16 | 1.7 | Not Active | Not Active | > 10 | C=C1c2ccccc2C(=O)N(C)c2ccc(C(C)C)cc21 | –
17 | – | – | – | – | C=C1c2ccccc2C(=O)N(C)c2ccc(O)cc21 | remaining at 0.1 µM [18]: 87.8%; Papp A→B at 10 µM [19]: ≥ 20 ×10⁻⁶ cm/s; Papp A→B at 10 µM [20]: 84.3 ×10⁻⁶ cm/s
18 | 2.2 | Not Active | Not Active | 15 | C=C1c2ccc(-c3ccc(CC(=O)O)cc3)cc2C(=O)N(C)c2ccc(CC)cc21 | –
19 | – | – | – | – | CN(C(=O)c1ccccc1)c1ccc(C(O)(C(F)(F)F)C(F)(F)F)cc1 | Emax [7]: 100%; EC50 [8]: 0.18 µM; Emax [9]: 100%; EC50 [10]: 0.63 µM
20 | 21 | Not Active | Not Active | 27 | C=C1c2ccc(-c3cccc(CC(=O)O)c3)cc2C(=O)N(C)c2ccc(CC)cc21 | –
21 | – | – | – | – | CN1C(=O)c2ccccc2Oc2cc(C(O)(C(F)(F)F)C(F)(F)F)ccc21 | Emax [7]: 49%; EC50 [8]: 2.7 µM; Emax [9]: 12%; EC50 [10]: 4.2 µM
